From publication PMC9291915 (British Journal of Clinical Pharmacology, 2021)

What was measured:
[1] = cited from earlier work
CYP2B6 = biological target: T1, CYP2B6 (Homo sapiens, UniProt P20813); assay: Cytochrome P450 inhibition; format: in vitro ADME; conditions: substrate bupropion; any pre-incubation condition
T1 sequence (P20813 1-491): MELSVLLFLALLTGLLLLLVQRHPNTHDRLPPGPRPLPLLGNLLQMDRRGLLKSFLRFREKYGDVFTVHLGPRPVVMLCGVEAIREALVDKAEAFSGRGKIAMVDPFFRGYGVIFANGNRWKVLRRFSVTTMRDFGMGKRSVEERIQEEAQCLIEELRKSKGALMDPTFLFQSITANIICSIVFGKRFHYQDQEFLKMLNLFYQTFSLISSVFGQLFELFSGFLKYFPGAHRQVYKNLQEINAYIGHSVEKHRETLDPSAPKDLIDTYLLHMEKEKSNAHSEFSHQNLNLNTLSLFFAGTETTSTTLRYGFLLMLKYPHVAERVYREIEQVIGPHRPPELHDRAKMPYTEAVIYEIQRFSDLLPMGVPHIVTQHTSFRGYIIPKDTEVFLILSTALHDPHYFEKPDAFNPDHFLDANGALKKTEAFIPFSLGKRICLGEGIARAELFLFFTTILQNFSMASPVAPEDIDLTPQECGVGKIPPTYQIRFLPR
In short: (§1)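 Human liver microsomes (0.25 mg/mL final) were pre-incubated with the test compound at six concentrations (40 to 10 000, in water) for 30 min without or with NADPH, or with 0 min pre-incubation. Probe substrate and NADPH (1 mM) were then added (final DMSO 0.05%) and incubated 5 min at 37 °C. Isoform-specific time-dependent inhibitors served as positive controls. IC50 per condition was derived from the decrease in metabolite formation versus vehicle control.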

CYP2D6 = CYP2D6 (Homo sapiens, UniProt P10635); assay: Cytochrome P450 inhibition; format: in vitro ADME; conditions: substrate dextromethorphan; any pre-incubation condition
Sequence of CYP2D6 (P10635 whole entry): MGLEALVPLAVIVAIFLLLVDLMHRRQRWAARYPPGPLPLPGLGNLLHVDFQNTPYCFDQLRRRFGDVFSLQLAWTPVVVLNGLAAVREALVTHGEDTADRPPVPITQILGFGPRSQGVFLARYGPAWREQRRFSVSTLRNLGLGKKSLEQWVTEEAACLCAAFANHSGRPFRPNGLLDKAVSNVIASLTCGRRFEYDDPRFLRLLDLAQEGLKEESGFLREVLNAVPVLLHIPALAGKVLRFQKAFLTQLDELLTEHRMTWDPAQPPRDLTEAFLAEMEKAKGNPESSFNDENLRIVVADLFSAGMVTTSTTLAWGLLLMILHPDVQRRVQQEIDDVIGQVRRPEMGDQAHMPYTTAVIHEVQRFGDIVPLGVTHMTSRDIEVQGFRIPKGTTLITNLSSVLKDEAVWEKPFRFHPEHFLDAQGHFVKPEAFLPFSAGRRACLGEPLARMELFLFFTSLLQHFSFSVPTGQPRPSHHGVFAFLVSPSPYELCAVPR
In short: as §1

P-gp = P-gp (Homo sapiens, UniProt P08183); format: in vitro ADME
Sequence of P-gp (P08183 whole entry): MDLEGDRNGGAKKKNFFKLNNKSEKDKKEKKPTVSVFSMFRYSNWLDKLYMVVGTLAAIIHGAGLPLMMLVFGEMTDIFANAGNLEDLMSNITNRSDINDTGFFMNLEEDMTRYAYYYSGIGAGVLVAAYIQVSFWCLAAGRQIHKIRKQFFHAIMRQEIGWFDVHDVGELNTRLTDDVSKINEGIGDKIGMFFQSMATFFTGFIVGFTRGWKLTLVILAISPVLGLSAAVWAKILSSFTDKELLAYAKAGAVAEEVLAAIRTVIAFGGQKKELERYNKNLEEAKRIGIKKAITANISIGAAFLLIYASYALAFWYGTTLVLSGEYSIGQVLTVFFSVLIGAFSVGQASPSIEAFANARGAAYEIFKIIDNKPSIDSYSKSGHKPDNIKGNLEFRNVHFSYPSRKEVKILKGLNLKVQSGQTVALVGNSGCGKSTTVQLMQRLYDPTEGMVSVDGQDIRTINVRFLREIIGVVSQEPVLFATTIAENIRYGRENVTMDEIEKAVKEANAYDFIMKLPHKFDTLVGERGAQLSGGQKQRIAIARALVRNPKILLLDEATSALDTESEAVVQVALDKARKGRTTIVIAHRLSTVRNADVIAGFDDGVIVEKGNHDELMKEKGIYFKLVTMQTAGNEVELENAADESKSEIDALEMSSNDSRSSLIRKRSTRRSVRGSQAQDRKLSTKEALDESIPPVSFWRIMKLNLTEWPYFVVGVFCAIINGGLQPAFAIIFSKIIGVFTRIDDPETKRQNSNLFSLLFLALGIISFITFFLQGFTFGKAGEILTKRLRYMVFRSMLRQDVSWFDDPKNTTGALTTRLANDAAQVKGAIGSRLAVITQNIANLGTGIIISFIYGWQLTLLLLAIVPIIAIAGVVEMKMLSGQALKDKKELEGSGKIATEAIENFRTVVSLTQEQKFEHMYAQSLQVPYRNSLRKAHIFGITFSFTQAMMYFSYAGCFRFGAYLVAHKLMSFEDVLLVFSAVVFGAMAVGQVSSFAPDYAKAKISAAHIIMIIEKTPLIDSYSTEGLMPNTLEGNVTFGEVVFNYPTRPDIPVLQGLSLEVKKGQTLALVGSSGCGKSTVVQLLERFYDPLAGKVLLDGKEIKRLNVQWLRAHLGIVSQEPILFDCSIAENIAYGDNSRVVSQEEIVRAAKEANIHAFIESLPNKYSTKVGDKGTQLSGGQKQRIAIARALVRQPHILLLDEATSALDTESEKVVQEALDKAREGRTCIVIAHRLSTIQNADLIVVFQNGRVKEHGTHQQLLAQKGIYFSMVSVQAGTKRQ
In short: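 Bidirectional transport of loperamide was measured in a cell test system without and with a concentration range of the test compound; cyclosporin A was the control inhibitor. Papp = (dQ/dt)/(A×C0). Per replicate, A→B Papp was subtracted from B→A Papp to give net secretory flux. This was expressed as % of mean vehicle-control activity and fitted for IC50. Ki = IC50/(1+[S]×fu/Km), using loperamide Km 36.2.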

CYP2C19 = CYP2C19 (Homo sapiens, UniProt P33261); assay: Cytochrome P450 inhibition; format: in vitro ADME
Sequence of CYP2C19 (P33261 whole entry): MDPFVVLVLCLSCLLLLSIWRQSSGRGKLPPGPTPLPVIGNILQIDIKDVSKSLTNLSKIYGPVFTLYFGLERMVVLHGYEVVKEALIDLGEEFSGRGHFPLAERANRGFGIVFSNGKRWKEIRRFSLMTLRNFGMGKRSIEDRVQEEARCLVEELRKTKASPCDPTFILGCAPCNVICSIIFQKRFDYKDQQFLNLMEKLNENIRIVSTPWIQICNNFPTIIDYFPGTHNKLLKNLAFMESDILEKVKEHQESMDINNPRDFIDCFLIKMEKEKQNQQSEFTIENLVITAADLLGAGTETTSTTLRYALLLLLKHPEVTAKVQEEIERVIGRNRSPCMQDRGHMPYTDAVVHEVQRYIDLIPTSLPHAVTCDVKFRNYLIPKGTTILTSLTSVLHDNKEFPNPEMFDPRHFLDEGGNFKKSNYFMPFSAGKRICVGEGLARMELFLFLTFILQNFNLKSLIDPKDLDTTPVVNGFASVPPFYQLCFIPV
In short: as §1

[2] = Clinical pharmacokinetics of treosulfan in plasma and urine; format: in vivo, human; conditions: for AUC / half-life: human, plasma, intravenous; for AUC: 14 g/m^2, AUC; for half-life: 14 g/m^2, apparent half‐life, median
CYP1A2 = biological target: T2, CYP1A2 (Homo sapiens, UniProt P05177); assay: Cytochrome P450 inhibition; format: in vitro ADME; conditions: substrate phenacetin; any pre-incubation condition
T2 sequence (P05177 1-516): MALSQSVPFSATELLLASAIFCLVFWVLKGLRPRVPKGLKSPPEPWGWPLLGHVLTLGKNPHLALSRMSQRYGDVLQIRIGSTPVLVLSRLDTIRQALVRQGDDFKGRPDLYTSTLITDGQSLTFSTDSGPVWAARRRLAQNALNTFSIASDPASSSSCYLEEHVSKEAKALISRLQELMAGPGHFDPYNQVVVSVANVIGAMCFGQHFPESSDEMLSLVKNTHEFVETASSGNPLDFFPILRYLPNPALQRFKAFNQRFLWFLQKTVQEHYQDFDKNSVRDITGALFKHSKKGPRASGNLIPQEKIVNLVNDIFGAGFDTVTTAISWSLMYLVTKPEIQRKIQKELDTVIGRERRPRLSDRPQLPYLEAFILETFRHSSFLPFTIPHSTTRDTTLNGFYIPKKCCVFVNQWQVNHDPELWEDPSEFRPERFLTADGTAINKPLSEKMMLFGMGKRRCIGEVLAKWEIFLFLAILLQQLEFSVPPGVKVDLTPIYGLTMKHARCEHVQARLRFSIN
In short: as §1

[3] = cited from earlier work; remark: listed apart in the source
[4] = cited from earlier work; remark: listed apart in the source
CYP2C8 = biological target: T3, CYP2C8 (Homo sapiens, UniProt P10632); assay: Cytochrome P450 inhibition; format: in vitro ADME; conditions: substrate paclitaxel; any pre-incubation condition
T3 sequence (P10632 1-490): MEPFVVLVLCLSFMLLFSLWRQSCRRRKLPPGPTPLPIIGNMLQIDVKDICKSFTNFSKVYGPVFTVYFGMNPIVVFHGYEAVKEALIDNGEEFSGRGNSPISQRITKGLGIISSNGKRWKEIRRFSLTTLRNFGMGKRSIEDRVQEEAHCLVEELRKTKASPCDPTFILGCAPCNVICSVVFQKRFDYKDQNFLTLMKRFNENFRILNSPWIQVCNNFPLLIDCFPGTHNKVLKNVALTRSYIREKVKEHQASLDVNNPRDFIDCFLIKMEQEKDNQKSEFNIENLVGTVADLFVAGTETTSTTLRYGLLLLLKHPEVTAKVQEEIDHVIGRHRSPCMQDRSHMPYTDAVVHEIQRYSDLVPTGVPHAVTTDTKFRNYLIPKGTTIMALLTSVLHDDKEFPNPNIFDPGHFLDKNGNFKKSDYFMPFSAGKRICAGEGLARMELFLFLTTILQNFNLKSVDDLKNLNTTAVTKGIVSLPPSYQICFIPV
In short: as §1

CYP3A4 = CYP3A4 (Homo sapiens, UniProt P08684); assay: Cytochrome P450 inhibition; format: in vitro ADME
Sequence of CYP3A4 (P08684 whole entry): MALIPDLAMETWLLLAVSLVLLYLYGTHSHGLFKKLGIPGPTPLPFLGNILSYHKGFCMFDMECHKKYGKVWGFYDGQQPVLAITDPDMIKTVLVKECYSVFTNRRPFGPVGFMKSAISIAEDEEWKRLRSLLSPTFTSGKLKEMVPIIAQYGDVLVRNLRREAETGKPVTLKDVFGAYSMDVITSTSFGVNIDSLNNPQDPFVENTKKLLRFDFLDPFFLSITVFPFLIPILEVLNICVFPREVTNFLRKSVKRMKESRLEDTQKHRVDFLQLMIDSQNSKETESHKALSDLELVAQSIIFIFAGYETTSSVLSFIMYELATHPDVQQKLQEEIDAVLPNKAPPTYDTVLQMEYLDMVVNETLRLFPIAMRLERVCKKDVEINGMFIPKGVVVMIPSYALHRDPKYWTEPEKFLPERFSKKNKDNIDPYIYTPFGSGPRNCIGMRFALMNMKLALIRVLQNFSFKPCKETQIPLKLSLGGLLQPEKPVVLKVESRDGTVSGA
In short: as §1

CYP2C9 = CYP2C9 (Homo sapiens, UniProt P11712); assay: Cytochrome P450 inhibition; format: in vitro ADME; conditions: substrate diclofenac; any pre-incubation condition
Sequence of CYP2C9 (P11712 whole entry): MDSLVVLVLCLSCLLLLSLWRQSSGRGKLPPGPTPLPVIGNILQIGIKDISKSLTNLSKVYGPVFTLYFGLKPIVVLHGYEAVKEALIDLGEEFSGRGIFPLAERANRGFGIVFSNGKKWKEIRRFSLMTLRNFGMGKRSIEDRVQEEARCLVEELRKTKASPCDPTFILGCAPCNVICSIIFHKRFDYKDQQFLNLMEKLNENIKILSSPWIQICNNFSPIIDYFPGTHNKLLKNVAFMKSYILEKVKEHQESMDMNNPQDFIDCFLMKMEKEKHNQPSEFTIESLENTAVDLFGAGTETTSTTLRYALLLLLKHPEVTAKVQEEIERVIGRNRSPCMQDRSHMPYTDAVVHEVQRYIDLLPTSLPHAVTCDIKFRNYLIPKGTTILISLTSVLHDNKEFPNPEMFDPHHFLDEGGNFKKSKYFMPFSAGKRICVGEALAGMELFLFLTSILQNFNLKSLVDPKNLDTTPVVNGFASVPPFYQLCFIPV
In short: as §1

## CS(=O)(=O)OC[C@H](O)[C@@H](O)COS(C)(=O)=O [treosulfan, L‐threitol‐1,4‐bis‐methanesulfonate]
[1]
  GFR fraction, literature: Estimated (literature[20]: 0.41 ± 0.22)
CYP2B6
  inhibition of CYP2B6: did not inhibit
CYP2D6
  inhibition of CYP2D6: did not inhibit
P-gp
  Ki: 1770 µM
P-gp; human, in vitro cell test system (cell line not given), probe loperamide
  IC50: > 1000 µM
CYP2C19
  IC50: 972 µM
  Ki: 778 µM
[2]; day −4, patients
  AUC: 1450 µg·h/mL
  half-life: 1.93 h
[2]; day −6, patients
  AUC: 1420 µg·h/mL
  half-life: 1.86 h
[2]; patients
  administered dose excreted in urine: About 40%
[2]; patients, CV% = 31.98%
  rate at which dose was excreted in urine: 130.38 mL/min
CYP1A2
  inhibition of CYP1A2: did not inhibit
[3]
  Log P O:W: −1.58
[4]
  B:P (blood‐plasma ratio): 0.88
CYP2C8
  inhibition of CYP2C8: did not inhibit
CYP3A4
  IC50: 1870 µM
  Ki: 1210 µM
CYP3A4; 40 to 10 000 μM treosulfan, any pre-incubation condition
  inhibition of CYP3A4 using testosterone as the substrate: did not inhibit
CYP2C9
  inhibition of CYP2C9: did not inhibit
